Test results: ChEMBL document CHEMBL4480384, “Benzo[d]thiazol-2(3H)-ones as new potent selective CB2 agonists with anti-inflammatory properties” (Eur J Med Chem, 2019)
In brackets after ≈: the same amount, converted by molar mass.

Legend:
Cannabinoid receptor 2 [1] = molecular target: T1, Cannabinoid receptor 2 (Homo sapiens, UniProt P34972); test: Displacement of [3H]-CP-55940 from human CB2 receptor expressed in CHO cell membranes after 1 hr by beta-counting analysis
Cannabinoid receptor 1 [2] = molecular target: T2, Cannabinoid receptor 1 (Homo sapiens, UniProt P21554); test: Displacement of [3H]-CP-55940 from human CB1 receptor expressed in CHO cell membranes after 1 hr by beta-counting analysis
Homo sapiens = species on record: Homo sapiens; test: Selectivity index, ratio of Ki for human CB1 receptor expressed in CHO cell membranes to Ki for human CB2 receptor expressed in CHO cell membranes; format: cell-based
Cannabinoid receptor 2 [3] = molecular target: T1, Cannabinoid receptor 2; test: Agonist activity at human CB2 receptor expressed in CHO cell membranes assessed as [35S]GTPgammaS binding after 1 hr by beta-counting analysis; format: functional
Cannabinoid receptor 2 [4] = molecular target: T1, Cannabinoid receptor 2; test: Agonist activity at human CB2 receptor expressed in CHO cell membranes assessed as [35S]GTPgammaS binding after 1 hr by beta-counting analysis relative to control; format: functional
Method in brief: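 Membranes from hCB2-CHO cells, 40 μg protein, in 50 mM Tris-HCl, 3 mM MgCl2, 1 mM EDTA, 100 mM NaCl, 0.1% BSA, pH 7.4, with 20 μM GDP. [35S]-GTPγS was 0.05 nM final, 1 h at 30°C. Filtration on GF/B, then β-counting. Nonspecific binding was set with 100 μM Gpp(NH)p.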

HT-29 = test: Cytotoxicity against human HT-29 cells at 10 uM after 72 hrs by MTS assay relative to control; format: cell-based; details: ht-29, 72 h
Method in brief: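 HT29 cells were grown in DMEM-Glutamax with 10% FBS at 37°C and 5% CO2. They were seeded at 3000 cells/well in triplicate and allowed 24 h. Compounds were added at 10 μM with DMSO below 0.1%, for 72 h. Read-out was the MTS colorimetric test, given as % proliferation inhibition from ≥4 experiments in duplicate.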

Cannabinoid receptor 2 [5] = molecular target: T1, Cannabinoid receptor 2; test: Displacement of [3H]-CP-55940 from human CB2 receptor expressed in CHO cell membranes at 10 uM after 1 hr by beta-counting analysis
Method in brief: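 Competition binding to hCB2-CHO membranes (40 μg) with [3H]-CP-55,940 1 nM in Tris-HCl/MgCl2/EDTA/0.5% BSA buffer, pH 7.4, 1 h at 30°C. Final DMSO was below 0.1%. Filtration on GF/B, then β-count; HU-210 10 µM defined nonspecific binding. Compounds were first screened at 10 μM.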

Cannabinoid receptor 2 [6] = molecular target: T1, Cannabinoid receptor 2; test: Agonist activity at human CB2 receptor
Cannabinoid receptor 1 [7] = molecular target: T2, Cannabinoid receptor 1; test: Agonist activity at human CB1 receptor
[8] = Protein binding in human plasma assessed as drug recovery after 4 hrs by equilibrium dialysis method; format: ADME, cell-free; details: read-out: Drug recovery
Method in brief: (§1)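 Human plasma protein binding was measured by equilibrium dialysis, 4 h at 37°C. Both % bound and % recovery were reported.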

Mus musculus [9] = test: Anti-inflammatory activity in C57BL6 mouse model of DSS-induced acute colitis assessed as body weight change at 10 mg/kg, ip measured on day 9 (reference value: 79.5 +/- 1.8%); format: functional
Mus musculus [10] = test: Anti-inflammatory activity in C57BL6 mouse model of DSS-induced acute colitis assessed colon weight/size ratio at 10 mg/kg, ip measured on day 9 (reference value: 0.050 +/- 0.0014); format: functional
Mus musculus [11] = test: Anti-inflammatory activity in C57BL6 mouse model of DSS-induced acute colitis assessed reduction in MPO activity at 10 mg/kg, ip measured on day 9 relative to control; format: functional; details: 216 h
Method in brief: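 DSS-colitis C57BL6 mice were dosed ip at 10 mg/kg daily in hydroxypropyl-β-cyclodextrin, against vehicle controls. Colon was homogenised in phosphate buffer pH 6.0 with 0.5% hexadecyltrimethyl ammonium, then sonicated and freeze-thawed. Supernatant was reacted with o-dianisidine 1 mg/ml and H2O2 0.0005%, and OD read at 450 nm. Results were normalised to Bradford protein; n = 10.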

Mus musculus [12] = test: Anti-inflammatory activity in C57BL6 mouse model of DSS-induced acute colitis assessed iNos mRNA expression at 10 mg/kg, ip measured on day 9 (reference value: 1 +/- 0.2 a.u.); format: functional
Method in brief: (§2)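 Colons came from DSS-colitis C57BL6 mice dosed ip at 10 mg/kg daily in hydroxypropyl-β-cyclodextrin, or given vehicle. Total RNA was extracted and reverse-transcribed. Sod2 and iNos mRNA were measured by SYBR Green RT-qPCR against the PolR2A reference gene. Mean ± SEM, n = 10, Mann-Whitney U test.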

Mus musculus [13] = test: Anti-inflammatory activity in C57BL6 mouse model of DSS-induced acute colitis assessed Sod2 mRNA expression at 10 mg/kg, ip measured on day 9 (reference value: 2 +/- 0.4 a.u.); format: functional; method in brief: as §2
[14] = Aqueous solubility of compound in stimulated intestinal fluid after 24 hrs by shake-flask method; format: physicochemical; details: simulated intestinal fluid
Method in brief: (§3)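 Solubility was measured by shake-flask for 24 h at room temperature in PBS pH 7.4, simulated gastric fluid or simulated intestinal fluid.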

[15] = Aqueous solubility of compound in pH 7.4 PBS after 24 hrs by shake-flask method; format: physicochemical; method in brief: as §3
[16] = Aqueous solubility of compound in stimulated gastric fluid after 24 hrs by shake-flask method; format: physicochemical; details: simulated gastric fluid; method in brief: as §3
[17] = Protein binding in human plasma after 4 hrs by equilibrium dialysis method; format: ADME, cell-free; details: read-out: PPB (converted); method in brief: as §1
[18] = Permeability of the compound across apical side to basolateral side in human Caco2 after 60 mins; format: ADME, cell-based; details: Caco-2, read-out: permeability
Method in brief: (§4)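 Caco-2 monolayers were dosed apical-to-basolateral and basolateral-to-apical, pH 6.5/7.4, at 37°C. Samples were taken at 0 and 60 min, and permeability reported in 10^-6 cm/s.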

[19] = Permeability of the compound across basolateral side to apical side in human Caco2 after 60 mins; format: ADME, cell-based; details: Caco-2, read-out: permeability; method in brief: as §4
[20] = Efflux ratio of permeability in human Caco2 after 60 mins; format: ADME, cell-based; details: Caco-2
Method in brief: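 Run by a contract lab. Compound incubated with the Caco-2 cell line at 37 °C, pH 6.5/7.4, sampled at 0 and 60 min. Apparent permeability measured A-B and B-A, and the efflux ratio taken as (B-A)/(A-B).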

[21] = Stability in human liver microsomes assessed as compound remaining at 0.1 mg/ml after 60 mins; format: ADME, Microsome; details: read-out: Stability
Method in brief: (§5)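 Incubation with human liver microsomes at 0.1 mg/mL, 37°C, sampled at 0 and 60 min. Outputs were % remaining at 60 min, half-life and intrinsic clearance in μL/min/mg.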

[22] = Half life in human liver microsomes at 0.1 mg/ml after 60 mins; format: ADME, Microsome; method in brief: as §5
[23] = Intrinsic clearance in human liver microsomes at 0.1 mg/ml after 60 mins; format: ADME, Microsome; details: read-out: CLH; method in brief: as §5

T2 sequence (P21554 whole entry): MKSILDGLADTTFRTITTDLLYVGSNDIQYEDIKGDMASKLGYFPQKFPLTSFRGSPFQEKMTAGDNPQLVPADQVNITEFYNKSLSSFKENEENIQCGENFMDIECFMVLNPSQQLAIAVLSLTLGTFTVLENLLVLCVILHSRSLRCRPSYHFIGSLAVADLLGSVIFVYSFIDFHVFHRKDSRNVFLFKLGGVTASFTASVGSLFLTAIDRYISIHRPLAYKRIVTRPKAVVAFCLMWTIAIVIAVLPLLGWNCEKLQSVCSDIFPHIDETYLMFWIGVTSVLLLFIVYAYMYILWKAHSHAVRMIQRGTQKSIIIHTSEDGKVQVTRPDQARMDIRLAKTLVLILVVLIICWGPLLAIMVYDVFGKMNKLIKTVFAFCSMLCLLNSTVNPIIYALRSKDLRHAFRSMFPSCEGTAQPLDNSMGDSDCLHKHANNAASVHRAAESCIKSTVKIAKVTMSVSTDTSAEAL
T1 sequence (P34972 whole entry): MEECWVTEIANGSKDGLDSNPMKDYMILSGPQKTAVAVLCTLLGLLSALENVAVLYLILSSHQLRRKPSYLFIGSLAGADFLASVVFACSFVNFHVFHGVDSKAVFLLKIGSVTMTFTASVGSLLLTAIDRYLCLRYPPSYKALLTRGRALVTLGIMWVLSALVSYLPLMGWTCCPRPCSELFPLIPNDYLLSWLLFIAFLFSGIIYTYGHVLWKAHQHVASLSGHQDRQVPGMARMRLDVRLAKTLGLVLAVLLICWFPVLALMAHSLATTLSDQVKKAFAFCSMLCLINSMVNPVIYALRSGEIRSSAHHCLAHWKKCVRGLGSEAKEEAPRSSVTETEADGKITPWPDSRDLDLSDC

Row | SMILES | Ki (Cannabinoid receptor 2 [1]) | Ki (Cannabinoid receptor 1 [2]) | Ratio Ki (Homo sapiens) | inhibition (Cannabinoid receptor 2 [5]) | also measured
1 | CCCC(C)(C)c1ccc2c(c1)OC(C)(C)[C@@H]1CC=C(C)C[C@@H]21 | 8 nM | > 1000 nM | > 125 | – | –
2 | CCCCn1c(=O)sc2cc(C(=O)C34CC5CC(CC(C5)C3)C4)ccc21 | 26 nM | 780 nM | 30 | > 60% | EC50 (Cannabinoid receptor 2 [3]): 150 nM; Emax (Cannabinoid receptor 2 [4]): 152%; Activity (HT-29): 0%
3 | CCCCCn1c(=O)sc2cc(C(=O)NC34CC5CC(CC(C5)C3)C4)ccc21 | > 1000 nM | – | – | > 60% | –
4 | CCCCCn1c(=O)sc2cc(C(=O)c3ccccc3)ccc21 | > 1000 nM | – | – | > 60% | –
5 | CCCCCn1c(=O)sc2cc(C(OC)C34CC5CC(CC(C5)C3)C4)ccc21 (stereo not given) | 344 nM | > 1000 nM | > 3 | > 60% | –
6 | CCCCCn1c(=O)sc2cc(/C(=N\OC)C34CC5CC(CC(C5)C3)C4)ccc21 | 438 nM | – | – | > 60% | –
7 | CCCCCn1c(=O)oc2cc(C(=O)C3C(C)(C)C3(C)C)ccc21 | > 1000 nM | – | – | > 60% | –
8 | CC(Cn1c(=O)sc2cc(C(=O)C34CC5CC(CC(C5)C3)C4)ccc21)N(C)C (stereo not given) | 506 nM | – | – | > 60% | –
9 | CC(C)n1c(=O)sc2cc(C(=O)C34CC5CC(CC(C5)C3)C4)ccc21 | 281 nM | > 1000 nM | > 4 | > 60% | –
10 | CCCCCn1c(=O)sc2cc(/C(=N\O)C34CC5CC(CC(C5)C3)C4)ccc21 | 251 nM | > 1000 nM | > 4 | > 60% | –
11 | CCS(=O)(=O)Nc1ccc2c(c1)nc(C(C)(C)C)n2CC1CCC(F)(F)CC1 | – | – | – | – | Ki (Cannabinoid receptor 2 [6]): 0.87 nM; Ki (Cannabinoid receptor 1 [7]): 11.7 nM
12 | CCCCCn1c(=O)sc2ccc(C(=O)C3CCCCC3)cc21 | > 1000 nM | – | – | > 60% | –
13 | CCCCCn1c(=O)oc2cc(C(=O)C3CCCCC3)ccc21 | > 1000 nM | – | – | > 60% | –
14 | CCCCCn1c(=O)oc2cc(C(=O)C34CC5CC(CC(C5)C3)C4)ccc21 | > 1000 nM | – | – | > 60% | –
15 | CCCCCn1c(=O)sc2cc(C(=O)C34CC5CC(CC(C5)C3)C4)ccc21 | 13.5 nM | 627 nM | 46 | > 60% | recovery at 4 h [8]: 100%; EC50 (Cannabinoid receptor 2 [3]): 41.9 nM; Emax (Cannabinoid receptor 2 [4]): 157%; Activity (HT-29): 0%; Activity (Mus musculus [9]): 85.9%; Ratio (Mus musculus [10]): 0.044; inhibition in vivo at 10 mg/kg (Mus musculus [11]): 43%; Activity (Mus musculus [12]): 0.4 a.u.; Activity (Mus musculus [13]): 1.2 a.u.; solubility thermodynamic at 24 h [14]: 107 µM (≈ 41.2 µg/mL); solubility thermodynamic at 24 h [15]: 1 µM (≈ 0.384 µg/mL); solubility thermodynamic at 24 h [16]: 183 µM (≈ 70.3 µg/mL); fraction unbound at 4 h [17]: 0.11; Papp A→B at 1 h [18]: 1.8 ×10⁻⁶ cm/s; Papp B→A at 1 h [19]: 1.3 ×10⁻⁶ cm/s; efflux ratio at 1 h [20]: 0.7; remaining at 1 h [21]: 43%; half-life [22]: 48 min; microsomal CLint [23]: 146 µL/min/mg
16 | CCCCCn1c(=O)sc2cc(C(=O)C3CCCCC3)ccc21 | 49.5 nM | > 1000 nM | > 20 | > 60% | EC50 (Cannabinoid receptor 2 [3]): 41.5 nM; Emax (Cannabinoid receptor 2 [4]): 178%; Activity (HT-29): 67%
17 | CCCCCn1c(=O)sc2ccc(C(=O)C3C(C)(C)C3(C)C)cc21 | > 1000 nM | – | – | > 60% | –
18 | CCCCCn1c(=O)sc2cc(C(O)C34CC5CC(CC(C5)C3)C4)ccc21 (stereo not given) | 272 nM | > 1000 nM | > 4 | > 60% | –
19 | Cc1c(C(=O)c2cccc3ccccc23)c2cccc3c2n1[C@H](CN1CCOCC1)CO3 | – | – | – | – | Emax (Cannabinoid receptor 2 [4]): 181%
20 | CCCCCn1c(=O)sc2cc(CC34CC5CC(CC(C5)C3)C4)ccc21 | 144 nM | 593 nM | 4 | > 60% | –
21 | CC(C)(C)NC(=O)c1nn(-c2ccc(F)cc2F)c2c1[C@H]1CC[C@@H]2C1 [TEDALINAB] | – | – | – | – | Ki (Cannabinoid receptor 2 [6]): 11.8 nM; Ki (Cannabinoid receptor 1 [7]): 985 nM
22 | CCCCCn1c(=O)sc2cc(C(=O)C3C(C)(C)C3(C)C)ccc21 | > 1000 nM | – | – | > 60% | –
23 | CCCCCn1c(=O)sc2cc(NC(=O)C34CC5CC(CC(C5)C3)C4)ccc21 | > 1000 nM | – | – | > 60% | –
24 | CCCCCn1c(=O)sc2cc(C(=O)C3CCCC3)ccc21 | 210 nM | > 1000 nM | > 5 | > 60% | –
25 | CCCCCCn1c(=O)sc2cc(C(=O)C34CC5CC(CC(C5)C3)C4)ccc21 | 39 nM | 903 nM | 23 | > 60% | EC50 (Cannabinoid receptor 2 [3]): 32.8 nM; Emax (Cannabinoid receptor 2 [4]): 169%; Activity (HT-29): 0%
26 | CCCCCn1c(=O)sc2ccc(C(=O)C34CC5CC(CC(C5)C3)C4)cc21 | 526 nM | – | – | > 60% | –
